Measurements: ChEMBL document CHEMBL3751709, “Concise Synthesis of Spergualin-Inspired Molecules With Broad-Spectrum Antibiotic Activity” (2015)
In brackets after ≈: the same amount, converted by molar mass. Activity calls are given as the source filed them. The calls are words filed in the database; no cut-off is given here.

Key:
Format in all cases: functional
[1] = test system: Escherichia coli; assay: Antimicrobial activity against Escherichia coli K-12 MG1655 after 24 hrs by double dilution method
Procedure, shortened: (§1)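 Double (2-fold) dilution series added to inoculum at OD600 0.1, giving final 256 to 2 μg/mL. H. influenzae was scraped from agar into supplemented BHI medium. Other strains were diluted from an overnight LB culture (37 °C, 200 rpm) into LB. Plates were covered and shaken at 200 rpm, 37 °C, for 24 h before MIC was read. At least two runs in triplicate.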

[2] = test system: Haemophilus influenzae; assay: Antimicrobial activity against Haemophilus influenzae ATCC 51907 after 24 hrs by double dilution method; procedure, shortened: as §1
[3] = test system: Bacillus anthracis; assay: Antimicrobial activity against Bacillus anthracis 34F2 Sterne after 24 hrs by double dilution method
[4] = test system: Bacillus cereus; assay: Antimicrobial activity against Bacillus cereus ATCC 11778 after 24 hrs by double dilution method; procedure, shortened: as §1
[5] = test system: Bacillus subtilis; assay: Antimicrobial activity against Bacillus subtilis 168 after 24 hrs by double dilution method; procedure, shortened: as §1
[6] = test system: Staphylococcus aureus; assay: Antimicrobial activity against Staphylococcus aureus RN4220 after 24 hrs by double dilution method; procedure, shortened: as §1
[7] = test system: Staphylococcus aureus; assay: Bactericidal activity against Staphylococcus aureus RN4220 8 to 16 ug/ml at after 4 to 24 hrs by time kill assay
Procedure, shortened: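 Time-kill: 5 mL S. aureus cultures at OD600 0.1 were treated with compound (final 8 to 16 μg/mL) or DMSO. 100 μL was sampled at 0, 4 and 24 h, serially diluted 10-fold in sterile PBS, and 2 μL spotted on LB agar to count CFUs.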

Compound	Activity [1]	MIC ([1]; K-12 MG1655, 24 h) [µg/mL]	Activity [2]	MIC ([2]; ATCC 51907, 24 h) [µg/mL]	Activity [3]	MIC [3]	Activity [4]	MIC ([4]; ATCC 11778, 24 h) [µg/mL]	Activity ([5]; subsp. subtilis str. 168)	MIC ([5]; subsp. subtilis str. 168, 24 h) [µg/mL]	Activity [6]	MIC ([6]; RN4220, 24 h) [µg/mL]	Activity [7] [log10CFU]	MIC [1]	MIC [2]	MIC [4]	MIC ([5]; subsp. subtilis str. 168)	MIC [6]
NCCCCNC(=O)C(c1ccc(Br)cc1)N(Cc1ccccc1)C(=O)CCS (stereo not drawn)	Dose-dependent effect	32 (≈ 66.9 µM)	Dose-dependent effect	16 (≈ 33.4 µM)	Dose-dependent effect	4 µg/mL (≈ 8.36 µM)	Dose-dependent effect	8 (≈ 16.7 µM)	Dose-dependent effect	4 (≈ 8.36 µM)	Dose-dependent effect	8 (≈ 16.7 µM)	>3	–	–	–	–	–
CC(C)C1CCC(C(=O)NCC(=O)NCc2ccccc2)CC1 (stereo not drawn)	–	> 128	–	> 128	–	> 128 µg/mL	–	> 128	–	> 128	–	> 128	–	–	–	–	–	–
N#Cc1ccc(C(=O)N(CCCc2ccccc2)CC(=O)N2CCNCC2)cc1	–	> 128	–	> 128	–	> 128 µg/mL	–	> 128	–	> 128	–	> 128	–	–	–	–	–	–
CN(C)[C@@H]1C(O)=C(C(N)=O)C(=O)[C@@]2(O)C(O)=C3C(=O)c4c(O)cccc4[C@@](C)(O)[C@H]3C[C@@H]12 [TETRACYCLINE]	–	< 2	–	< 2	–	< 2 µg/mL	–	< 2	–	< 2	–	< 2	–	–	–	–	–	–
CC(C)SCC(=O)NCC(=O)NCc1ccccc1	–	> 128	–	> 128	–	> 128 µg/mL	–	> 128	–	> 128	–	> 128	–	–	–	–	–	–
CCC(C)C(=O)NCC(=O)N1CCN(Cc2ccccc2)CC1 (stereo not drawn)	–	> 128	–	> 128	–	> 128 µg/mL	–	> 128	–	> 128	–	> 128	–	–	–	–	–	–
NCc1ccccc1	–	–	–	–	–	inactive	–	–	–	–	–	–	–	inactive	inactive	inactive	inactive	inactive
O=C(O)CCS	–	–	–	–	–	inactive	–	–	–	–	–	–	–	inactive	inactive	inactive	inactive	inactive
CCCC(=O)N(Cc1ccccc1)C(C(=O)NCCCCN)c1ccc(Br)cc1 (stereo not drawn)	–	256 (≈ 556 µM)	–	64 (≈ 139 µM)	–	32 µg/mL (≈ 69.5 µM)	–	32 (≈ 69.5 µM)	–	16 (≈ 34.8 µM)	–	32 (≈ 69.5 µM)	–	–	–	–	–	–
NCCCCNCCCN	–	–	–	–	–	inactive	–	–	–	–	–	–	–	inactive	inactive	inactive	inactive	inactive
O=Cc1ccc(Br)cc1	–	–	–	–	–	inactive	–	–	–	–	–	–	–	inactive	inactive	inactive	inactive	inactive
N=C(N)NCCCC[C@H](O)CC(=O)N[C@@H](O)C(=O)NCCCCNCCCN	–	50 (≈ 124 µM)	–	–	–	12.5 µg/mL (≈ 31 µM)	–	50 (≈ 124 µM)	–	6.25 (≈ 15.5 µM)	–	6.25 (≈ 15.5 µM)	–	–	–	–	–	–
